Activity calls are given as the source filed them. The rule behind the calls is not given here.
Experiments:
CYP2C9 = CYP2C9 (Homo sapiens, UniProt P11712); assay: Inhibition of CYP2C9 (unknown origin) at 3 uM relative to control; format: ADME
Method in brief: (§1)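 Inhibition of CYP1A2, 2D6, 2C9 and 3A4 reported as IC50, or as percent inhibition at 3 µM.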

Ribosome [1] = assay: Binding affinity to 80S ribosome in rat IEC-6 cells assessed as induction of changes in Cox15 nascent chain expression at 4 uM by ribosome profiling method; format: cell-based
Method in brief: (§2)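 Rat IEC-6 cells exposed 1 h to 4 µM compound or vehicle, followed by ribosome profiling. Cumulative read fractions along annotated protein regions compared with vehicle. RPKM taken from reads 3' of the Dmax position when the Dmax Z-score is >2.0, otherwise 3' of codon 50.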

[2] = biological target: T1, Voltage-gated inwardly rectifying potassium channel KCNH2 (Homo sapiens, UniProt Q12809); assay: Inhibition of dofetilide binding to human ERG by fluorescence polarization assay
T1 sequence (Q12809 whole entry): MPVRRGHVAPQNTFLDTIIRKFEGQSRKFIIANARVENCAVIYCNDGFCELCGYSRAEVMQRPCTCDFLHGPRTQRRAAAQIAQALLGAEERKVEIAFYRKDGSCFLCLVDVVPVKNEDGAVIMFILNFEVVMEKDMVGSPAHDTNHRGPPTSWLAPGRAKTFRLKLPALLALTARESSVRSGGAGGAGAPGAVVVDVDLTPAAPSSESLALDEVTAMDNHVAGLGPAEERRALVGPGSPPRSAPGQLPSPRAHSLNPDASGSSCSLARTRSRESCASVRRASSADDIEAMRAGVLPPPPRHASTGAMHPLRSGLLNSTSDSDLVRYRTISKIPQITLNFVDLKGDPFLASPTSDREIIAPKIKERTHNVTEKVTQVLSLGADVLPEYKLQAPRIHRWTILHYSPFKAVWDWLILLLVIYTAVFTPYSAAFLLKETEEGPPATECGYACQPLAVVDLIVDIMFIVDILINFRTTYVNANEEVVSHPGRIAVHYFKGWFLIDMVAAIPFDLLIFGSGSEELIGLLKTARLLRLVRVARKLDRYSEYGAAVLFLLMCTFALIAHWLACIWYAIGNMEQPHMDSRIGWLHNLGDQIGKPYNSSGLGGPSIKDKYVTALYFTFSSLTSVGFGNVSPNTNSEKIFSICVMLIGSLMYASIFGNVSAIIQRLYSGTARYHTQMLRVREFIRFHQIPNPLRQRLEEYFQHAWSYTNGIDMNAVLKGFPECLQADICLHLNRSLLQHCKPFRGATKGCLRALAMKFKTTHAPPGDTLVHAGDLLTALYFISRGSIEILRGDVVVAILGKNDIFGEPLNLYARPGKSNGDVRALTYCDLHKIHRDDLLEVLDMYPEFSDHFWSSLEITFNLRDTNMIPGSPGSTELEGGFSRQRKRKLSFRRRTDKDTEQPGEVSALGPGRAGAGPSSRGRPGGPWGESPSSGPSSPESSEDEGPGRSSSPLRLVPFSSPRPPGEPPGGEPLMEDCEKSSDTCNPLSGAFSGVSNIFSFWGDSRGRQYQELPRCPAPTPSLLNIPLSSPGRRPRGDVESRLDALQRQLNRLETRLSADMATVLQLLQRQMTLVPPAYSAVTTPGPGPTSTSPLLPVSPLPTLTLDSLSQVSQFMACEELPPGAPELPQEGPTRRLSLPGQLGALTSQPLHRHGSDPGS

Rattus norvegicus [3] = assay: Toxicity in Crl:CD(SD) rat at 50 mg/kg/day, po daily via gavage for 14 days; format: organism-based; conditions: in vivo, 336 h
[4] = Cytotoxicity against human CD34-positive hematopoietic progenitor cells assessed as reduction in cell viability after 72 hrs by CellTiter-Glo assay; format: cell-based
[5] = biological target: T1, Voltage-gated inwardly rectifying potassium channel KCNH2; assay: Inhibition of human ERG by patch clamp method
80S Ribosome [6] = assay: Binding affinity to 80S ribosome in human HuH7 cells harboring pCMV-truncated human PCSK9 (1 to 152 residues)-proLuc assessed as inhibition of PCSK9 mRNA translation after overnight incubation by luciferase reporter gene assay; format: cell-based; conditions: huh-7
Method in brief: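 Huh7 cells stably carry human PCSK9 prodomain (aa 1-152) fused to firefly luciferase (aa 2-550) in pcDNA3.1, kept under 900 µg/mL Geneticin. Plated 10,000/well in phenol red-free DMEM/10% FBS and left 4 h, then compound added (top final 20 µM, 0.5% DMSO). Incubated overnight at 37 °C, luminescence read with SteadyGlo.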

[7] = Permeability from apical to basolateral side in MDCK cells harboring MDR1; format: ADME, cell-based, Canis lupus familiaris; conditions: dog, read-out: permeability
Method in brief: (§3)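 Bidirectional permeability across MDR1-transfected MDCK monolayers, apical-to-basolateral and basolateral-to-apical; Papp reported in 10^-6 cm/s.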

Ribosome [8] = assay: Binding affinity to 80S ribosome in rat IEC-6 cells assessed as induction of changes in Ndc80 nascent chain expression at 4 uM by ribosome profiling method; format: cell-based; method in brief: as §2
Rattus norvegicus [9] = assay: Toxicity in Crl:CD(SD) rat assessed as mortality at >= 150 mg/kg/day, po daily via gavage for 14 days measured on day 15 post last dose; format: organism-based; conditions: in vivo, 336 h
[10] = Intrinsic clearance in human liver microsomes; format: ADME, microsome; conditions: read-out: CLH
[11] = Fraction unbound in rat plasma; format: ADME, cell-free
Method in brief: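 Unbound fraction measured in rat plasma.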

[12] = Total plasma concentration in Crl:CD(SD) rat at 50 mg/kg/day, po daily via gavage for 14 days measured on day 14 post last dose up to 24 hrs; format: ADME, organism-based; conditions: in vivo
[13] = Lipophilicity, log D of the compound by shake flask method; format: physicochemical; conditions: octanol/water
Method in brief: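 LogD measured by the shake-flask method.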

Rattus norvegicus [14] = assay: Toxicity in Crl:CD(SD) rat assessed as mortality at 500 mg/kg/day, po daily via gavage for 14 days; format: organism-based; conditions: in vivo, 336 h
Method in brief: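 Rats dosed orally at 50, 150 and 500 mg/kg/day for 14 days; crypt epithelium of duodenum/jejunum examined histologically and mortality recorded.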

[15] = Apparent permeability in RRCK cells; format: ADME, cell-based, Canis lupus familiaris, MDCKII-LE; conditions: dog, MDCK
Method in brief: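 Passive permeability measured in RRCK cells, a modified Madin-Darby canine kidney line; Papp reported in 10^-6 cm/s.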

80S Ribosome [16] = assay: Binding affinity to 80S ribosome in human HuH7 cells assessed as inhibition of PCSK9 mRNA translation after overnight incubation by ELISA; format: cell-based; conditions: huh-7
Method in brief: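 Huh7 cells kept in high-glucose DMEM, 10% BSA-free FBS, 2 mM L-glutamine, pen/strep at 37 °C, 5% CO2. Plated 7,500/well with compound or vehicle and incubated overnight (16-20 h). Secreted PCSK9 in the medium read by AlphaLISA: two antibodies to different mature-PCSK9 epitopes, biotinylated antibody 3 nM final, acceptor beads 10 µg/mL, 0.5 h rt; streptavidin donor beads 40 µg/mL, 1 h rt.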

CYP3A4 = CYP3A4 (Homo sapiens, UniProt P08684); assay: Inhibition of CYP3A4 (unknown origin) at 3 uM relative to control; format: ADME; method in brief: as §1
Sequence of CYP3A4 (P08684 whole entry, the tested form may be a part): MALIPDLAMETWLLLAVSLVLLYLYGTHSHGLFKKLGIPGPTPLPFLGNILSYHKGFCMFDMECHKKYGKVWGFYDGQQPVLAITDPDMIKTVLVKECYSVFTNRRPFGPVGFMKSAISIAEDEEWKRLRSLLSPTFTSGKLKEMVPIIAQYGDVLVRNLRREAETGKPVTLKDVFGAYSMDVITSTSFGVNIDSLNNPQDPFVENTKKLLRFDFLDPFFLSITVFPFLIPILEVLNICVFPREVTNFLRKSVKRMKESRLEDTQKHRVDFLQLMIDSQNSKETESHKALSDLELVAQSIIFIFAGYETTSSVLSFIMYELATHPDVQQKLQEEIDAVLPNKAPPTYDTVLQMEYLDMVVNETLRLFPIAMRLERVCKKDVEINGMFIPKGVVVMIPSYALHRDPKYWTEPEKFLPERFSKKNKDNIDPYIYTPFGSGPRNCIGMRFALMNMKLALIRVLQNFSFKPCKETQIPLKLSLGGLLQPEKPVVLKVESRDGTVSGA

[17] = Selectivity index, ratio of IC50 for cytotoxicity against rat bone marrow cells to IC50 for 80S ribosome in human HuH7 cells harboring pCMV-truncated human PCSK9 (1 to 152 residues)-proLuc; format: toxicity, cell-based; conditions: read-out: Ratio IC50
IEC-6 = assay: Cytotoxicity against rat IEC-6 cells assessed as reduction in cell viability after 3 days by CellTiter-Glo assay; format: cell-based; conditions: IEC-6, 72 h
Method in brief: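 Rat intestinal epithelial IEC-6 cells; viability read by CellTiter-Glo ATP luminescence.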

[18] = Total Cmax in Crl:CD(SD) rat at 50 mg/kg/day, po daily via gavage for 14 days measured on day 14 post last dose up to 24 hrs; format: ADME, organism-based; parameters: dose 50 mg/kg/day, route oral; conditions: in vivo
[19] = Intrinsic clearance in rat liver microsomes; format: ADME, microsome; conditions: read-out: CLH
Rattus norvegicus [20] = assay: Toxicity in Crl:CD(SD) rat assessed as single cell necrosis in crypt cells in ileum at 50 mg/kg/day, po daily via gavage for 14 days measured on day 15 post last dose; format: organism-based; conditions: in vivo, 336 h
Mus musculus = assay: Inhibition of PCSK9 secretion in plasma of humanized PCSK9 C57BL6J mouse assessed as free plasma concentration required to show effect at 30 to 100 mg/kg, po via gavage measured up to 24 hrs by ELISA; format: functional
Method in brief: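 Humanized PCSK9 mice given a single oral dose of 30 or 100 mg/kg, with vehicle group. Plasma PCSK9 followed over 0-24 h and normalized to t = 0. Free effective concentration derived from the whole time course with an indirect-effect PK/PD model.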

CYP1A2 = biological target: T2, CYP1A2 (Homo sapiens, UniProt P05177); assay: Inhibition of CYP1A2 (unknown origin) at 3 uM relative to control; format: ADME; method in brief: as §1
T2 sequence (P05177 whole entry): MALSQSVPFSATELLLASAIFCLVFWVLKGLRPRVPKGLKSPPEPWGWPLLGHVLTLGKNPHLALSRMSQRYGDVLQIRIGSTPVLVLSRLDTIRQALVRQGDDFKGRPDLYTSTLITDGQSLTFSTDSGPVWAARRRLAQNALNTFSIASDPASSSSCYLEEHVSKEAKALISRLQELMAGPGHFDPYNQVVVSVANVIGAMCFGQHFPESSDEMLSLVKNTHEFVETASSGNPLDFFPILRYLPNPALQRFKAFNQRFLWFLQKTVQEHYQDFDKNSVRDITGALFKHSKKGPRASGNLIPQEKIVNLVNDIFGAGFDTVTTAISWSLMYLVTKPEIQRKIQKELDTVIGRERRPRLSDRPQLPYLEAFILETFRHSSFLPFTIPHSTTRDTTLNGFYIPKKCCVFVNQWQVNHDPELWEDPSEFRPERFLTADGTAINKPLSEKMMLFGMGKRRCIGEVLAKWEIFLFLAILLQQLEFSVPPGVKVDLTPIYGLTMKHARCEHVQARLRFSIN

Bone marrow cell = assay: Cytotoxicity against rat bone marrow cells assessed as reduction in cell viability after 72 hrs by CellTiter-Glo assay; format: cell-based
Rattus norvegicus [21] = assay: Toxicity in Crl:CD(SD) rat at 50 mg/kg/day, po daily via gavage for 14 days measured on day 15 post last dose; format: organism-based; conditions: in vivo, 336 h
Method in brief: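 Male rats, 5 per group, given vehicle or test compound at 50 mg/kg by daily oral gavage for 14 days. Mortality, clinical signs and hematology were monitored throughout. Toxicokinetics were sampled at 1, 3, 6 and 24 h post-dose on day 14. Necropsy was on day 15, with microscopic evaluation of bone marrow, ileum, duodenum, jejunum and liver.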

Rattus norvegicus [22] = assay: Toxicity in Crl:CD(SD) rat assessed as discolored/mottled liver at 50 mg/kg/day, po daily via gavage for 14 days measured on day 15 post last dose; format: organism-based; conditions: in vivo, 336 h
Method in brief: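 Male rats, 5 per group, given vehicle or compound at 50 mg/kg/day by oral gavage for 14 days. Mortality, clinical signs and hematology monitored throughout. Necropsy on day 15 with microscopy of bone marrow, ileum, duodenum, jejunum and liver. Toxicokinetics at 1, 3, 6 and 24 h post-dose on day 14.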

CYP2D6 = CYP2D6 (Homo sapiens, UniProt P10635); assay: Inhibition of CYP2D6 (unknown origin) at 3 uM relative to control; format: ADME; method in brief: as §1
Sequence of CYP2D6 (P10635 whole entry): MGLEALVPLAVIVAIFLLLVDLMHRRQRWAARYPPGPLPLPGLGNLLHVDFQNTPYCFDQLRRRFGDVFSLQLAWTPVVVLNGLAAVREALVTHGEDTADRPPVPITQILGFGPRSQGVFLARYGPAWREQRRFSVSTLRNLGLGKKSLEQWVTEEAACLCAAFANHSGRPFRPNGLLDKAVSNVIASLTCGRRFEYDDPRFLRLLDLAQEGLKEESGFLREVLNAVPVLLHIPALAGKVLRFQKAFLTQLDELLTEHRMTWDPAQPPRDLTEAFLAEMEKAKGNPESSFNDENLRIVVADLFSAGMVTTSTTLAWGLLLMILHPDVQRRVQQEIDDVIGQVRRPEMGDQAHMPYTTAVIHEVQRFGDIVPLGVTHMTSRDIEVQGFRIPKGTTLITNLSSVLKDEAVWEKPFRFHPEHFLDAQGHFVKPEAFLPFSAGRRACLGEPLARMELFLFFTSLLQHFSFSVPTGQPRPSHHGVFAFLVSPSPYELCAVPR

[23] = Permeability from basolateral to apical side in MDCK cells harboring MDR1; format: ADME, cell-based, Canis lupus familiaris; conditions: dog, read-out: permeability; method in brief: as §3
80S Ribosome [24] = assay: Binding affinity of [3H]PF-06446846 to human 80S ribosome

Sequence of CYP2C9 (P11712 whole entry): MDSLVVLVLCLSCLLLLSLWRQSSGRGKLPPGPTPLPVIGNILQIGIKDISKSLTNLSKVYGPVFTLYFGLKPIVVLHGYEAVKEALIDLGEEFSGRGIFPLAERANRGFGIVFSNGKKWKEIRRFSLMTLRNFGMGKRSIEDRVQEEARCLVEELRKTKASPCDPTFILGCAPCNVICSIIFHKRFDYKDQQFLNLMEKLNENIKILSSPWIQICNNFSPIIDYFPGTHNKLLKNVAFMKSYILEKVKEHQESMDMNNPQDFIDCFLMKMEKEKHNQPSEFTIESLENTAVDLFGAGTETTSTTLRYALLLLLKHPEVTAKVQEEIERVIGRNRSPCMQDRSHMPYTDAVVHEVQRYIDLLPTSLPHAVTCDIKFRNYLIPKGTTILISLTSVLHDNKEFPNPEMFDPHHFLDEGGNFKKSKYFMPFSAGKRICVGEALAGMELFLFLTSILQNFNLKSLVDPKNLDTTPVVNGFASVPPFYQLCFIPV

## Cc1cnc2c(c1)nnn2-c1ccc(C(=O)N(c2ncccc2Cl)[C@@H]2CCCNC2)nc1
CYP2C9
  inhibition at 3 µM: < 13%
Ribosome [1]
  Activity: Active
[2]
  Ki: 5.9 µM
Rattus norvegicus [3]
  NOAEL: 4.231 µM
[4]
  IC50: > 20 µM
[5]
  IC50: 3.6 µM
80S Ribosome [6]
  IC50: 850 nM
[7]
  Papp A→B: 1.3 ×10⁻⁶ cm/s
Ribosome [8]
  Activity: Active
Rattus norvegicus [9]
  Activity: Toxic
[10]
  microsomal CLint: 9.3 µL/min/mg
[11]
  fraction unbound: 0.24
[12]
  concentration: 15.9 µM
[13]
  logD: 0.7
Rattus norvegicus [14]
  Activity: Toxic
[15]
  Papp: 6.2 ×10⁻⁶ cm/s
80S Ribosome [16]
  IC50: 1370 nM
CYP3A4
  inhibition at 3 µM: < 13%
[17]
  selectivity ratio: > 30
IEC-6
  IC50: > 20 µM
[18]
  Cmax: 9660 ng/mL
[19]
  microsomal CLint: 15.1 µL/min/mg
Rattus norvegicus [20]
  Activity: Non-Toxic
Mus musculus
  Cp(f): 175 nM
CYP1A2
  inhibition at 3 µM: < 13%
Bone marrow cell
  IC50: 20 to 65 µM
Rattus norvegicus [21]
  Activity: Non-Toxic
Rattus norvegicus [22]
  Activity: Toxic
CYP2D6
  inhibition at 3 µM: < 13%
[23]
  Papp B→A: 19.9 ×10⁻⁶ cm/s
80S Ribosome [24]
  Ki: 63 µM
